Laboratory results as given in ChEMBL document CHEMBL5247578, “Effective synthesis of benzimidazoles-imidazo[1,2-a]pyrazine conjugates: A comparative study of mono-and bis-benzimidazoles for antitumor activity” (Eur J Med Chem, 2019).

What was measured:
[1] = n-Octanol/phosphate buffer partition coefficient, logP of the compound at pH 7.4 incubated for 85 mins by shake-flask method; type: physicochemical
How it was run: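 Octanol–water partition by shake-flask: n-octanol with 0.15 M phosphate buffer pH 7.4 at 10:1 volumes. Buffer-phase absorbance read before mixing, then shaken 50 min and centrifuged at 2500 rpm for 35 min. Buffer absorbance read again; P = (Ai−Af)/Af × Vw/Vo.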

BT-549 = test: Antiproliferative activity against human BT-549 cells assessed as cell growth inhibition at 10 uM incubated for 48 hrs by sulforhodamine B assay relative to control; type: functional
How it was run: (§1)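 Single-dose NCI-60 prescreen at 10^-5 M. Cells in RPMI 1640 with 5% FBS and 2 mM L-glutamine, seeded 5,000–40,000 cells/well with 24 h preincubation, then drug exposure for 48 h at 37 °C under 5% CO2. Growth read by SRB staining of TCA-fixed cells at 515 nm against time-zero and untreated controls. Negative growth values denote cell kill.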

MDA-MB-231 = test: Antiproliferative activity against human MDA-MB-231 cells assessed as cell growth inhibition at 10 uM incubated for 48 hrs by sulforhodamine B assay relative to control; type: functional
How it was run: (§2)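 NCI-60 single-dose screen at 10^-5 M. Cells grown in RPMI 1640 with 5% FBS and 2 mM L-glutamine, plated at 5,000–40,000 cells/well, and preincubated 24 h. Drug (DMSO stock) added and incubated 48 h at 37 °C, 5% CO2. Adherent cells fixed with cold TCA, stained with 0.4% SRB in 1% acetic acid, dye solubilized in 10 mM trizma base, A515 read. Percent growth taken against time-zero and untreated control.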

DU-145 = test: Antiproliferative activity against human DU-145 cells assessed as cell growth inhibition at 10 uM incubated for 48 hrs by sulforhodamine B assay relative to control; type: functional
How it was run: (§3)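 NCI-60 one-dose prescreen at 10^-5 M. Cells grown in RPMI 1640 with 5% FBS and 2 mM glutamine, preincubated 24 h, then exposed 48 h at 37 °C. Adherent lines TCA-fixed, SRB-stained, A515 read. Growth percent relative to time-zero and control; negative values mean cell kill.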

UO-31 = test: Antiproliferative activity against human UO-31 cells assessed as cell growth inhibition at 10 uM incubated for 48 hrs by sulforhodamine B assay relative to control; type: functional; how it was run: as §2
SN12C = test: Antiproliferative activity against human SN12C cells assessed as cell growth inhibition at 10 uM incubated for 48 hrs by sulforhodamine B assay relative to control; type: functional; how it was run: as §2
OVCAR-8 = test: Antiproliferative activity against human OVCAR-8 cells assessed as cell growth inhibition at 10 uM incubated for 48 hrs by sulforhodamine B assay relative to control; type: functional; how it was run: as §2
OVCAR-3 = test: Antiproliferative activity against human OVCAR-3 cells assessed as cell growth inhibition at 10 uM incubated for 48 hrs by sulforhodamine B assay relative to control; type: functional; how it was run: as §2
UACC-62 = test: Antiproliferative activity against human UACC-62 cells assessed as cell growth inhibition at 10 uM incubated for 48 hrs by sulforhodamine B assay relative to control; type: functional; how it was run: as §2
SK-MEL-28 = test: Antiproliferative activity against human SK-MEL-28 cells assessed as cell growth inhibition at 10 uM incubated for 48 hrs by sulforhodamine B assay relative to control; type: functional; how it was run: as §2
SK-MEL-2 = test: Antiproliferative activity against human SK-MEL-2 cells assessed as cell growth inhibition at 10 uM incubated for 48 hrs by sulforhodamine B assay relative to control; type: functional; how it was run: as §2
MDA-MB-435 = test: Antiproliferative activity against human MDA-MB-435 cells assessed as cell growth inhibition at 10 uM incubated for 48 hrs by sulforhodamine B assay relative to control; type: functional; how it was run: as §2
SNB-75 = test: Antiproliferative activity against human SNB-75 cells assessed as cell growth inhibition at 10 uM incubated for 48 hrs by sulforhodamine B assay relative to control; type: functional; how it was run: as §2
SNB-19 = test: Antiproliferative activity against human SNB-19 cells assessed as cell growth inhibition at 10 uM incubated for 48 hrs by sulforhodamine B assay relative to control; type: functional; how it was run: as §2
SF-295 = test: Antiproliferative activity against human SF-295 cells assessed as cell growth inhibition at 10 uM incubated for 48 hrs by sulforhodamine B assay relative to control; type: functional; how it was run: as §2
KM12 = test: Antiproliferative activity against human KM12 cells assessed as cell growth inhibition at 10 uM incubated for 48 hrs by sulforhodamine B assay relative to control; type: functional; how it was run: as §2
HCT-116 = test: Antiproliferative activity against human HCT-116 cells assessed as cell growth inhibition at 10 uM incubated for 48 hrs by sulforhodamine B assay relative to control; type: functional; how it was run: as §3
SR = test: Antiproliferative activity against human SR cells assessed as cell growth inhibition at 10 uM incubated for 48 hrs by sulforhodamine B assay relative to control; type: functional; how it was run: as §2
K562 = test: Antiproliferative activity against human K562 cells assessed as cell growth inhibition at 10 uM incubated for 48 hrs by sulforhodamine B assay relative to control; type: functional; how it was run: as §2
HL-60 = test: Antiproliferative activity against human HL-60 cells assessed as cell growth inhibition at 10 uM incubated for 48 hrs by sulforhodamine B assay relative to control; type: functional; how it was run: as §3
TK-10 = test: Antiproliferative activity against human TK-10 cells assessed as cell growth inhibition at 10 uM incubated for 48 hrs by sulforhodamine B assay relative to control; type: functional; how it was run: as §2
CAKI-1 = test: Antiproliferative activity against human CAKI-1 cells assessed as cell growth inhibition at 10 uM incubated for 48 hrs by sulforhodamine B assay relative to control; type: functional; how it was run: as §1
SK-OV-3 = test: Antiproliferative activity against human SK-OV-3 cells assessed as cell growth inhibition at 10 uM incubated for 48 hrs by sulforhodamine B assay relative to control; type: functional; how it was run: as §2
HT-29 = test: Antiproliferative activity against human HT-29 cells assessed as cell growth inhibition at 10 uM incubated for 48 hrs by sulforhodamine B assay relative to control; type: functional; how it was run: as §2
HOP-62 = test: Antiproliferative activity against human HOP-62 cells assessed as cell growth inhibition at 10 uM incubated for 48 hrs by sulforhodamine B assay relative to control; type: functional; how it was run: as §3

Compound | logD at 1.417 h [1] | inhibition at 10 µM (BT-549) [%] | inhibition at 10 µM (MDA-MB-231) [%] | inhibition at 10 µM (DU-145) [%] | inhibition at 10 µM (UO-31) [%] | inhibition at 10 µM (SN12C) [%] | inhibition at 10 µM (OVCAR-8) [%] | inhibition at 10 µM (OVCAR-3) [%] | inhibition at 10 µM (UACC-62) [%] | inhibition at 10 µM (SK-MEL-2) [%] | inhibition at 10 µM (SNB-75) [%] | inhibition at 10 µM (SNB-19) [%] | inhibition at 10 µM (SF-295) [%] | inhibition at 10 µM (KM12) [%] | inhibition at 10 µM (HCT-116) [%] | inhibition at 10 µM (SR) [%] | inhibition at 10 µM (K562) [%] | inhibition at 10 µM (HL-60) [%] | inhibition at 10 µM (HT-29) [%] | inhibition at 10 µM (HOP-62) [%] | other results
Fc1ccc(-c2cn3ccnc3c(-c3ccc4ncn(C5CCCCC5)c4c3)n2)cc1 | 2.01 | 20.3 | 15.8 | 1.17 | 37.8 | 3.97 | 9.54 | 7.88 | 31 | 9.82 | 21 | 14.2 | 7.93 | 3.49 | 18 | 20.4 | 24.7 | 2.03 | – | – | inhibition at 10 µM (SK-MEL-28): 2.67%; inhibition at 10 µM (MDA-MB-435): 1.78%
Brc1cn2ccnc2c(-c2ccc3ncn(C4CCCCC4)c3c2)n1 | – | 5.16 | 24.2 | 6.2 | 37.6 | 6.47 | 4.92 | 15.8 | 19.8 | 10.2 | 21.2 | 8.09 | – | 67.7 | – | 26.8 | 18 | 18 | 5.21 | 21.7 | inhibition at 10 µM (TK-10): 5.55%
c1ccc(Cn2cnc3ccc(-c4nc(-c5cccc6ccccc56)cn5ccnc45)cc32)cc1 | 2 | – | 28.7 | – | 31.3 | 5.62 | 6.22 | 1.44 | 12.9 | 16.9 | 16.2 | 5.12 | 8.22 | 11 | 32.9 | 12.4 | – | – | 18.6 | 14 | inhibition at 10 µM (CAKI-1): 27.1%

Further lines, with some results ahead:

logD at 1.417 h [1] | Compound | inhibition at 10 µM (BT-549) [%] | inhibition at 10 µM (MDA-MB-231) [%] | inhibition at 10 µM (DU-145) [%] | inhibition at 10 µM (UO-31) [%] | inhibition at 10 µM (SN12C) [%] | inhibition at 10 µM (OVCAR-8) [%] | inhibition at 10 µM (OVCAR-3) [%] | inhibition at 10 µM (UACC-62) [%] | inhibition at 10 µM (SK-MEL-2) [%] | inhibition at 10 µM (SNB-75) [%] | inhibition at 10 µM (SNB-19) [%] | inhibition at 10 µM (SF-295) [%] | inhibition at 10 µM (KM12) [%] | inhibition at 10 µM (HCT-116) [%] | inhibition at 10 µM (SR) [%] | inhibition at 10 µM (K562) [%] | inhibition at 10 µM (HL-60) [%] | inhibition at 10 µM (HT-29) [%] | inhibition at 10 µM (HOP-62) [%] | other results
1.5 | O=Cc1ccc(-c2cn3ccnc3c(-c3ccc4ncn(C5CCCCC5)c4c3)n2)cc1 | 33.8 | 51.2 | 24.3 | 82.2 | 20.7 | 44 | 23.7 | 37.1 | 27.8 | 21.4 | 14.4 | 23.1 | 3.69 | 92.6 | 47.5 | – | 16.5 | 17.5 | 23.8 | inhibition at 10 µM (TK-10): 0.75%; inhibition at 10 µM (CAKI-1): 36.5%; inhibition at 10 µM (SK-OV-3): 5.11%; inhibition at 10 µM (SK-MEL-28): 7.54%; inhibition at 10 µM (MDA-MB-435): 13%
1.72 | COc1ccccc1-c1cn2ccnc2c(-c2ccc3ncn(C4CCCCC4)c3c2)n1 | – | 15.9 | – | 24 | 7.73 | 8.78 | 6.57 | 25.1 | 12.1 | 35 | 11.1 | 9.76 | 3.58 | 28.3 | 26.3 | 22.6 | 14.6 | 11.1 | – | inhibition at 10 µM (SK-OV-3): 10.6%
1.95 | Fc1ccccc1-c1cn2ccnc2c(-c2ccc3ncn(C4CCCCC4)c3c2)n1 | 4.08 | 21.3 | 0.96 | 22.9 | 10.1 | 14.1 | 0.17 | 38.2 | 10.5 | 29.7 | 7.56 | 10.4 | 2.45 | 25.8 | 16.3 | 22.8 | 9.3 | 7.26 | – | –
1.88 | O=Cc1ccc(-c2cn3ccnc3c(-c3ccc4ncn(Cc5ccccc5)c4c3)n2)cc1 | 33.8 | 51.2 | 24.3 | 82.2 | 20.7 | 44 | 23.7 | 37.1 | 27.8 | 21.4 | 14.4 | 23.1 | 3.69 | 92.6 | 47.5 | – | 16.5 | 17.5 | 23.8 | inhibition at 10 µM (TK-10): 0.75%; inhibition at 10 µM (CAKI-1): 36.5%; inhibition at 10 µM (SK-OV-3): 5.11%; inhibition at 10 µM (SK-MEL-28): 7.54%; inhibition at 10 µM (MDA-MB-435): 13%
